Key:
Format in all cases: ADME
[1] = The compound was tested for half life in presence of dithionite as additive (20 mM)
In short: (§1)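 N-hydroxyacetaminophen at 1.5 mM initial, incubated at 37 °C in 0.2 M sodium phosphate pH 7.6, with each additive (20 mM) present before adding substrate. Aliquots were quenched in cold acetic acid (final pH ~3), or mixed with 10% FeCl3 in 0.9 M HCl and read at 540 nm. Remaining substrate was tracked by HPLC peak height (system A) or by the ferric assay. First-order disappearance gave the half-life.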

[2] = The compound was tested for half life in presence of p-Nitrosophenol as additive (20 mM); in short: as §1
[3] = The compound was tested for half life in presence of pyrogallol as additive (20 mM); in short: as §1
[4] = The compound was tested for half life in presence of ascorbic acid as additive (20 mM); in short: as §1
[5] = The compound was tested for half life in presence of thiosulphate as additive (20 mM); in short: as §1
[6] = The compound was tested for half life in presence of methionine as additive (20 mM); in short: as §1
[7] = The compound was tested for half life in presence of lysine as additive (20 mM); in short: as §1
[8] = The compound was tested for half life in presence of glycine as additive (20 mM); in short: as §1
[9] = The compound was tested for half life in presence of ethanol as additive (20 mM); in short: as §1
[10] = The compound was tested for half life in presence of phenol as additive (20 mM); in short: as §1
[11] = The compound was tested for half life in presence of N-acetyl cysteine as additive (20 mM); in short: as §1
[12] = The compound was tested for half life in presence of cysteamine as additive (20 mM); in short: as §1
[13] = The compound was tested for half life in presence of control; in short: as §1
[14] = The compound was tested for half life in presence of cystamine as additive (20 mM); in short: as §1
[15] = The compound was tested for half life in presence of salicylate as additive (20 mM); in short: as §1
[16] = The compound was tested for half life in presence of acetaminophen as additive (20 mM); in short: as §1
[17] = The compound was tested for half life in presence of aspirin as additive (20 mM); in short: as §1
[18] = The compound was tested for half life in presence of cysteine as additive (20 mM); in short: as §1

half-life [1]: 24 min
half-life [2]: 17 min
half-life [3]: 60 min
half-life [4]: 76 min
half-life [5]: 31 min
half-life [6]: 31 min
half-life [7]: 23 min
half-life [8]: 24 min
half-life [9]: 6.7 min
half-life [10]: 14 min
half-life [11]: 68 min
half-life [12]: 72 min
half-life [13]: 9.4 min
half-life [14]: 43 min
half-life [15]: 6.5 min
half-life [16]: 33 min
half-life [17]: 6.4 min
half-life [18]: 78 min
Compound: CC(=O)N(O)c1ccc(O)cc1
